In test [1] the target is ChT-L site of the proteasome. Kind of test: Binding affinity to the ChT-L site of the proteasome. The test is classed as biochemical. The note with it: read-out: IC50, ChT-L site of the proteasome; proteasome source not stated.
Test [2] has as its system NCI-H460 cells. Kind of test: Cytotoxicity assay to NCI-H460 human lung carcinoma cells. It is filed as cell-based.
Test [3] deals with human 20S proteasome ChT-L site (Homo sapiens, UniProt P20618+P28074). Kind of test: Proteasome inhibition assay, chymotrypsin-like site, fluorogenic substrate. The test is classed as biochemical. The method in brief: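 Human recombinant 20S proteasome, 3 µg/mL in buffer (100 mM Tris pH 7.5, 0.5 mM EDTA, 0.03% SDS), preincubated 30 min at 37 °C with test compound or 25% DMSO vehicle. Reaction started with site-selective AMC substrate (Suc-LLVY-AMC for ChT-L) and run 30 min at 37 °C. Eleven-point 3-fold series, 1.0 µM–[…] final, in triplicate. Fluorescence read at ex 365/em 450 nm; data scaled to internal controls; IC50 from four-parameter logistic fit.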

For test [4], the system named is HCT116 cells. Kind of test: Cytotoxicity to HCT116 colon adenocarcinoma cell line. The test is classed as cell-based.
The target of test [5] is human 20S proteasome T-L site (Homo sapiens, UniProt P49720+Q99436). As to the kind of experiment: Proteasome inhibition assay, trypsin-like site, fluorogenic substrate. It is filed as biochemical.
Test [6] has as its system SKBR3 cells (Her2+). Kind of test: Cell proliferation assay. The test is classed as cell-based. The settings on record: Homo sapiens, SK-BR-3, read-out: SKBR3 IC50.
The target of test [7] is human 20S proteasome C-L site (Homo sapiens, UniProt P28072+Q99436). As to the kind of experiment: Proteasome inhibition assay, caspase-like site, fluorogenic substrate. The test is classed as biochemical.
Test [8] relates to MDA-MB-468 cells (Her2-). As to the kind of experiment: Cell proliferation assay. The test is classed as cell-based. The settings on record: Homo sapiens, MDA-MB-468, read-out: MDA-MB-468 IC50.
The mark [9] stands for this setting: read-out: NCI-H460 IC50, Table 1, NCI-H460 cell line.
Setting [10] is: Homo sapiens, NCI-H460, read-out: NCI-H460 IC50.
Where [11] appears, read: Homo sapiens, HCT-116, read-out: HCT116 IC50.

Like-named read-outs stand apart in the source and are kept apart here. A value given as a limit tells only on which side of the number the result lay.

On to `CC(C)CC(NC(=O)C(CCS(C)(=O)=O)NC(=O)C(NC(=O)CCCCCN)C(C)C)C(=O)C1(C)CO1` (centres unmarked) [Analogue 6], for which the IC50 (usually the concentration that inhibits the measured activity by half) came out at 539 nM in test [1] and 860 nM in test [2] (setting [9]).

Turning to `CCCCCC(=O)N[C@H](C(=O)N[C@@H](CCS(=O)(=O)CCN)C(=O)N[C@@H](CC(C)C)C(=O)[C@@]1(C)CO1)C(C)C` [Analogue 7, N-((S)-1-(((S)-4-((2-aminoethyl)sulfonyl)-1-(((S)-4-methyl-1-((R)-2-methyloxiran-2-yl)-1oxopentan-2-yl)amino)-1-oxobutan-2-yl)amino)-3-methyl-1-oxobutan-2-yl)hexanamide], the results for the IC50 in test [3], in test [2] (setting [10]) and in test [4] (setting [11]) were 42.2 ± 5.4 nM, 34 nM and 624 nM, respectively.

For the compound `CCCCCC(=O)N[C@H](C(=O)N[C@@H](CCS(=O)(=O)CCNC(=O)OC(C)(C)C)C(=O)N[C@@H](CC(C)C)C(=O)[C@@]1(C)CO1)C(C)C` [Analogue 7-Boc, tert-Butyl (2-(((S)-3-((S)-2-hexanamido-3-methylbutanamido)-4-(((S)-4-methyl-1-((R)-2methyloxiran-2-yl)-1-oxopentan-2-yl)amino)-4-oxobutyl)sulfonyl)ethyl)carbamate], the figures for the IC50 in test [3], in test [2] (setting [10]) and in test [4] (setting [11]) were 14.2 ± 2.4 nM, 2.1 ± 0.16 nM and 4.8 ± 0.27 nM, respectively.

On to `CC(C)C[C@H](NC(=O)[C@H](CCS(=O)(=O)CCN)NC(=O)[C@H](Cc1ccccc1)NC(=O)Cc1ccccc1)C(=O)[C@@]1(C)CO1` [Analogue 8, (S)-4-((2-Aminoethyl)sulfonyl)-N-((S)-4-methyl-1-((R)-2-methyloxiran-2-yl)-1-oxopentan-2yl)-2-((S)-3-phenyl-2-(2-phenylacetamido)propanamido)butanamide], for which the results for the IC50 in test [2] (setting [10]) and in test [4] (setting [11]) were 34.2 nM and 165 nM, respectively.

Take `CC(C)C[C@H](NC(=O)[C@H](CCS(=O)(=O)CCNC(=O)OC(C)(C)C)NC(=O)[C@H](Cc1ccccc1)NC(=O)Cc1ccccc1)C(=O)[C@@]1(C)CO1` [Analogue 8-Boc, tert-Butyl (2-(((S)-4-(((S)-4-methyl-1-((R)-2-methyloxiran-2-yl)-1-oxopentan-2-yl)amino)-4oxo-3-((S)-3-phenyl-2-(2-phenylacetamido)propanamido)butyl)sulfonyl)ethyl)carbamate]: the IC50 came to 8.5 ± 1.2 nM in test [2] (setting [10]) and 4.8 ± 0.35 nM in test [4] (setting [11]).

For `CCCCCC(=O)N[C@H](C(=O)N[C@@H](CCS(=O)(=O)CCN)C(=O)N[C@@H](Cc1ccccc1)C(=O)[C@@]1(C)CO1)C(C)C` [Analogue 9, N-((S)-1-(((S)-4-((2-Aminoethyl)sulfonyl)-1-(((S)-1-((R)-2-methyloxiran-2-yl)-1-oxo-3phenylpropan-2-yl)amino)-1-oxobutan-2-yl)amino)-3-methyl-1-oxobutan-2-yl)hexanamide], the IC50 in test [2] (setting [10]) was 33.4 nM; in test [4] (setting [11]) it was 882 nM.

For `CCCCCC(=O)N[C@H](C(=O)N[C@@H](CCS(=O)(=O)CCNC(=O)OC(C)(C)C)C(=O)N[C@@H](Cc1ccccc1)C(=O)[C@@]1(C)CO1)C(C)C` [Analogue 9-Boc, tert-Butyl (2-(((S)-3-((S)-2-hexanamido-3-methylbutanamido)-4-(((S)-1-((R)-2methyloxiran-2-yl)-1-oxo-3-phenylpropan-2-yl)amino)-4oxobutyl)sulfonyl)ethyl)carbamate], the IC50 in test [2] (setting [10]) amounted to 2.6 ± 0.12 nM; in test [4] (setting [11]), 1.3 ± 0.2 nM.

`C[C@]1(C(=O)[C@H](Cc2ccccc2)NC(=O)[C@H](CCS(=O)(=O)CCN)NC(=O)[C@H](Cc2ccccc2)NC(=O)Cc2ccccc2)CO1` [Analogue 10, (S)-4-((2-Aminoethyl)sulfonyl)-N-((S)-1-((R)-2-methyloxiran-2-yl)-1-oxo-3-phenylpropan-2yl)-2-((S)-3-phenyl-2-(2-phenylacetamido)propanamido)butanamide]: the IC50 in test [2] (setting [10]) came to 304 nM; in test [4] (setting [11]), 698 nM.

`CC(C)(C)OC(=O)NCCS(=O)(=O)CC[C@H](NC(=O)[C@H](Cc1ccccc1)NC(=O)Cc1ccccc1)C(=O)N[C@@H](Cc1ccccc1)C(=O)[C@@]1(C)CO1` [Analogue 10-Boc, tert-Butyl (2-(((S)-4-(((S)-1-((R)-2-methyloxiran-2-yl)-1-oxo-3-phenylpropan-2-yl)amino)-4oxo-3-((S)-3-phenyl-2-(2-phenylacetamido)propanamido)butyl)sulfonyl)ethyl)carbamate]: the IC50 in test [2] (setting [10]) was 21 ± 1.3 nM; in test [4] (setting [11]), 10.9 ± 0.98 nM.

As for `CCCCCC(=O)N[C@H](C(=O)N[C@@H](CCS(=O)(=O)c1ccc(N)cc1)C(=O)N[C@@H](CC(C)C)C(=O)[C@@]1(C)CO1)C(C)C` [Analogue 13, N-((S)-1-(((S)-4-((4-Aminophenyl)sulfonyl)-1-(((S)-4-methyl-1-((R)-2-methyloxiran-2-yl)-1oxopentan-2-yl)amino)-1-oxobutan-2-yl)amino)-3-methyl-1-oxobutan-2-yl)hexanamide], the IC50 in test [5] is 14 nM; in test [6], 0.43 nM; in test [7] it was 540 nM; in test [3], 1.5 ± 0.2 nM; in test [2] (setting [10]), 1.8 ± 0.1 nM; in test [4] (setting [11]), 2.6 ± 0.2 nM.

Take `CCCCCC(=O)N[C@H](C(=O)N[C@@H](CCS(=O)(=O)c1ccc(NC(=O)OC(C)(C)C)cc1)C(=O)N[C@@H](CC(C)C)C(=O)[C@@]1(C)CO1)C(C)C` [Analogue 13-Boc, tert-Butyl (4-(((S)-3-((S)-2-hexanamido-3-methylbutanamido)-4-(((S)-4-methyl-1-((R)-2methyloxiran-2-yl)-1-oxopentan-2-yl)amino)-4-oxobutyl)sulfonyl)phenyl)carbamate]: in test [4] (setting [11]), the IC50 stood at 4.9 ± 0.1 nM.

For `CCCCCC(=O)N[C@H](C(=O)N[C@@H](CCC(=O)N[C@@H](CC(C)C)C(=O)[C@@]1(C)CO1)C(=O)N[C@@H](CC(C)C)C(=O)[C@@]1(C)CO1)C(C)C` [Analogue 14, (S)-2-((S)-2-Hexanamido-3-methylbutanamido)-N1,N5-bis((S)-4-methyl-1-((R)-2methyloxiran-2-yl)-1-oxopentan-2-yl)pentanediamide], the IC50 in test [5] was 98 nM; in test [7], 150 nM; in test [3] it was 1.9 ± 0.1 nM; in test [2] (setting [10]), 5.4 ± 1 nM; in test [4] (setting [11]), 0.2 ± 0.1 nM.

As to `CCCCCC(=O)N[C@@H](Cc1ccc(N)cc1)C(=O)N[C@@H](CCC(=O)N[C@@H](CC(C)C)C(=O)[C@@]1(C)CO1)C(=O)N[C@@H](CC(C)C)C(=O)[C@@]1(C)CO1` [Analogue 15, (S)-2-((S)-3-(4-Aminophenyl)-2-hexanamidopropanamido)-N1,N5-bis((S)-4-methyl-1-((R)2-methyloxiran-2-yl)-1-oxopentan-2-yl)pentanediamide], the IC50 in test [5] is 315 nM; in test [6], 21 nM; in test [7], > 1000 nM; in test [8], 30 nM; in test [3], 5.6 nM; in test [2] (setting [10]) it was 29.8 nM. In addition, the IC50 in test [4] (setting [11]) was determined as 53 nM.

With `CC(C)C[C@H](NC(=O)CC[C@H](NC(=O)[C@@H](NC(=O)Cc1ccc(N)cc1)C(C)C)C(=O)N[C@@H](CC(C)C)C(=O)[C@@]1(C)CO1)C(=O)[C@@]1(C)CO1` [Analogue 16, (S)-2-((S)-2-(2-(4-Aminophenyl)acetamido)-3-methylbutanamido)-N1,N5-bis((S)-4-methyl1-((R)-2-methyloxiran-2-yl)-1-oxopentan-2-yl)pentanediamide], the IC50 in test [5] was 71.5 nM; in test [6], 25 nM; in test [7], > 1000 nM; in test [8], 33 nM; in test [3], 90 ± 13 nM; in test [2] (setting [10]), 25.3 nM. In test [4] (setting [11]), the IC50 was 45 nM.

For the compound `CCCCCC(=O)N[C@H](C(=O)N[C@@H](CCC(=O)N[C@@H](CC(C)C)C(=O)[C@@]1(C)CO1)C(=O)NC(CCS(=O)(=O)c1ccc(N)cc1)C(=O)OC)C(C)C` (stereo partly drawn) [Analogue 17, Methyl 4-((4-aminophenyl)sulfonyl)-2-((S)-2-((S)-2-hexanamido-3-methylbutanamido)-5(((S)-4-methyl-1-((R)-2-methyloxiran-2-yl)-1-oxopentan-2-yl)amino)-5oxopentanamido)butanoate], the IC50 in test [5] is > 1000 nM; in test [6] it was 2430 nM; in test [7], > 1000 nM; in test [8], 1740 nM; in test [3], > 1000 nM; in test [2] (setting [10]), > 10000 nM. Further, the IC50 in test [4] (setting [11]) stood at 5540 nM.

`CCCCCC(=O)NC(C(=O)NC(CCSC)C(=O)NC(CC(C)C)C(=O)C1(C)CO1)C(C)C` (centres unmarked) [Analogue 21]: the IC50 turned out to be 27 ± 2.6 nM in test [2] (read-out: NCI-H460 IC50, Table 2, NCI-H460 cell line) and 22 nM in test [4] (read-out: HCT116 IC50, Table 2, HCT116 cell line).

`CCCCCC(=O)N[C@H](C(=O)N[C@@H](CCS(C)(=O)=O)C(=O)N[C@@H](CC(C)C)C(=O)[C@@]1(C)CO1)C(C)C` [carmaphycin B, reference compound]: in test [2] (setting [9]), the IC50 worked out at 6 nM.

For the origin of these results see paper PMC6248884 (European journal of medicinal chemistry, 2018).
